# Activity calls are given as the source filed them. The calls are words filed in the database; no cut-off is given here.
# System: SH-SY5Y
# Experiment: Inhibition of amyloid beta (1 to 42)-induced lipid peroxidation in human SH-SY5Y cells at 10 uM incubated for 48 hrs by BODIPY-C11'581/591 probe-based flow cytometric analysis
# Format: functional, cell-based
# Settings: not given
# Method in brief: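 SH-SY5Y seeded 2×10^4/well and adhered 24 h, then given compound with Aβ1-42 for 48 h. Stained with BODIPY-C11 581/591 (1 μM) for 30 min at 37 °C in the dark. Flow cytometry at ex 488, em 525±25 nm, 10,000 events. Untreated, DEM (1 mM) and Aβ-alone controls.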
row,Compound,inhibition
1,Cc1cccc(/C=C/C(=O)c2ccc(O)c(O)c2O)c1,Active

# System: SH-SY5Y
# Experiment: Neuroprotective activity against amyloid beta (1 to 42)-induced neurodegeneration in human SH-SY5Y cells assessed as cell viability at 10 uM preincubated for 4 hrs followed by amyloid beta (1 to 42) addition and measured after 48 hrs by MTS assay (reference value: 60.4%)
# Format: functional
# Settings: not given
row,Compound,Activity
1,Cc1cccc(/C=C/C(=O)c2cc(O)cc(O)c2)c1,Active
2,COc1ccc(/C=C/C(=O)c2cc(O)cc(O)c2)cc1,Active

# Same assay, conditions: read-out: Activity
row,Compound,viability at 10 µM
1,COCOc1ccc(C(=O)/C=C/c2ccc(OC)cc2)c(O)c1OCOC,72 to 84.9%
2,COc1cc(/C=C/C(=O)CC(=O)/C=C/c2ccc(O)c(OC)c2)ccc1O [CURCUMIN],76%
3,Cc1cccc(/C=C/C(=O)c2ccc(O)c(O)c2O)c1,96.5 to 106%
4,COCOc1ccc(C(=O)/C=C/c2cccc(Cl)c2)c(O)c1OCOC,72 to 84.9%
5,COCOc1ccc(C(=O)/C=C/c2cccc(C)c2)c(O)c1OCOC,72 to 84.9%
6,O=C(O[C@@H]1Cc2c(O)cc(O)cc2O[C@@H]1c1cc(O)c(O)c(O)c1)c1cc(O)c(O)c(O)c1 [EPIGALOCATECHIN GALLATE],92.5%
7,O=C(/C=C/c1cccc(Cl)c1)c1ccc(O)c(O)c1O,96.5 to 106%
8,COc1ccc(/C=C/C(=O)c2ccc(O)c(O)c2O)cc1,96.5 to 106%

# System: HEK293
# Experiment: Inhibition of (1S,3R)-RSL3-induced ferroptosis in HEK293 cells preincubated for 4 hrs followed by erastin stimulation and measured at next day by MTS assay
# Format: functional, cell-based, Homo sapiens
# Settings: not given
# Method in brief: (§1)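 HEK-293 cells grown in DMEM with 10 % FBS, 1 % pen/strep and 1 mM sodium pyruvate, 37 °C, 5 % CO2. Seeded 5000/well for 24 h. Compounds at a range of concentrations added 4 h before ferroptosis induction with (1S,3R)-RSL3 (500 nM) or erastin (10 μM). MTS viability read 24 h after induction, normalized to vehicle. IC50 taken as the mean of ≥3 experiments.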
row,Compound,IC50
1,O=C(O[C@@H]1Cc2c(O)cc(O)cc2O[C@@H]1c1cc(O)c(O)c(O)c1)c1cc(O)c(O)c(O)c1 [EPIGALOCATECHIN GALLATE],Not Active

# System: HEK293
# Experiment: Inhibition of (1S,3R)-RSL3-induced ferroptosis in HEK293 cells preincubated for 4 hrs followed by (1S,3R)-RSL3 stimulation and measured at next day by MTS assay
# Settings: Homo sapiens
row,Compound,IC50
1,Cc1cccc(/C=C/C(=O)c2ccc(O)c(O)c2O)c1,0.45 µM
2,O=C(/C=C/c1cccc(Cl)c1)c1ccc(O)c(O)c1O,0.86 µM
3,COc1ccc(/C=C/C(=O)c2ccc(O)c(O)c2O)cc1,1.77 µM

# System: SH-SY5Y
# Experiment: Neuroprotective activity against amyloid beta (1 to 42)-induced neurodegeneration in human SH-SY5Y cells assessed as cell viability at 0.5 uM preincubated for 4 hrs followed by amyloid beta (1 to 42) addition and measured after 48 hrs by MTS assay (reference value: 55.1%)
# Format: functional
# Settings: read-out: Activity
row,Compound,viability at 0.5 µM
1,Cc1cccc(/C=C/C(=O)c2ccc(O)c(O)c2O)c1,66.7 to 73.8%
2,O=C(O[C@@H]1Cc2c(O)cc(O)cc2O[C@@H]1c1cc(O)c(O)c(O)c1)c1cc(O)c(O)c(O)c1 [EPIGALOCATECHIN GALLATE],60.1%
3,O=C(/C=C/c1cccc(Cl)c1)c1ccc(O)c(O)c1O,66.7 to 73.8%
4,COc1ccc(/C=C/C(=O)c2ccc(O)c(O)c2O)cc1,66.7 to 73.8%

# System: SH-SY5Y
# Experiment: Neuroprotective activity against amyloid beta (1 to 42)-induced neurodegeneration in human SH-SY5Y cells assessed as increase in cell viability at 1 uM preincubated for 4 hrs followed by amyloid beta (1 to 42) addition after 48 hrs by micrograph method
# Format: functional, cell-based
# Settings: not given
# Method in brief: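 SH-SY5Y cells pretreated with compound (1 μM), then exposed to Aβ1-42 (10 μM) for 48 h. Cell morphology and clumping assessed by light micrographs against vehicle and Aβ-alone cells.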
row,Compound,Activity
1,Cc1cccc(/C=C/C(=O)c2ccc(O)c(O)c2O)c1,Active
2,O=C(/C=C/c1cccc(Cl)c1)c1ccc(O)c(O)c1O,Active
3,COc1ccc(/C=C/C(=O)c2ccc(O)c(O)c2O)cc1,Active

# System: SH-SY5Y
# Experiment: Inhibition of RSL3-induced lipid peroxidation in human SH-SY5Y cells at 10 uM incubated for 24 hrs by BODIPY-C11'581/591 probe-based flow cytometric analysis
# Format: functional, cell-based
# Settings: not given
# Method in brief: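 SH-SY5Y seeded 2×10^4/well and adhered 24 h, then given compound plus RSL3 (500 nM) for 24 h. Stained with BODIPY-C11 581/591 (1 μM) for 30 min at 37 °C in the dark. Flow cytometry at ex 488, em 525±25 nm, 10,000 events. Controls: untreated (negative), DEM 1 mM, and RSL3 alone.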
row,Compound,inhibition
1,O=C(/C=C/c1cccc(Cl)c1)c1ccc(O)c(O)c1O,Active
2,COc1ccc(/C=C/C(=O)c2ccc(O)c(O)c2O)cc1,Active

# System: HEK293
# Experiment: Inhibition of erastin-induced ferroptosis in HEK293 cells preincubated for 4 hrs followed by erastin stimulation and measured at next day by MTS assay
# Format: functional, cell-based, Homo sapiens
# Settings: Homo sapiens, HEK293; read-out: IC50
# Method in brief: as §1
row,Compound,IC50
1,Cc1cccc(/C=C/C(=O)c2ccc(O)c(O)c2O)c1,3.81 µM
2,O=C(/C=C/c1cccc(Cl)c1)c1ccc(O)c(O)c1O,3.15 µM
3,COc1ccc(/C=C/C(=O)c2ccc(O)c(O)c2O)cc1,3.88 µM

# Same assay, conditions: hek293
row,Compound,IC50
1,O=C(O[C@@H]1Cc2c(O)cc(O)cc2O[C@@H]1c1cc(O)c(O)c(O)c1)c1cc(O)c(O)c(O)c1 [EPIGALOCATECHIN GALLATE],Not Active

# System: SH-SY5Y
# Experiment: Neuroprotective activity against amyloid beta (1 to 42)-induced neurodegeneration in human SH-SY5Y cells assessed as cell viability at 1 uM preincubated for 4 hrs followed by amyloid beta (1 to 42) addition and measured after 48 hrs by MTS assay (reference value: 55.1%)
# Format: functional
# Settings: read-out: Activity
row,Compound,viability at 1 µM
1,Cc1cccc(/C=C/C(=O)c2ccc(O)c(O)c2O)c1,70.8 to 77.5%
2,O=C(O[C@@H]1Cc2c(O)cc(O)cc2O[C@@H]1c1cc(O)c(O)c(O)c1)c1cc(O)c(O)c(O)c1 [EPIGALOCATECHIN GALLATE],63%
3,O=C(/C=C/c1cccc(Cl)c1)c1ccc(O)c(O)c1O,70.8 to 77.5%
4,COc1ccc(/C=C/C(=O)c2ccc(O)c(O)c2O)cc1,70.8 to 77.5%

# Target: Amyloid-beta precursor protein (Homo sapiens) (UniProt P05067)
# Experiment: Inhibition of HFIP-pretreated amyloid beta (1 to 42 residues) (unknown origin) self aggregation at 25 uM after 7 days by ThT-based fluorometric method relative to control
# Settings: not given
# Method in brief: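 Aβ1-42 (25 μM) incubated with or without inhibitor (25 μM, 1:1) in 10 mM phosphate buffer pH 7.4 with 100 mM NaCl at 37 °C for 7 days. Inhibitor-only blanks included. Samples diluted in 50 mM glycine-NaOH pH 8.0 containing 5 μM ThT, fluorescence read at ex 440/em 485 nm. % inhibition = (1−IFi/IFc)×100 after background subtraction, triplicate.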
# Amyloid-beta precursor protein (Homo sapiens), sequence (P05067 whole entry, the tested form may be a part): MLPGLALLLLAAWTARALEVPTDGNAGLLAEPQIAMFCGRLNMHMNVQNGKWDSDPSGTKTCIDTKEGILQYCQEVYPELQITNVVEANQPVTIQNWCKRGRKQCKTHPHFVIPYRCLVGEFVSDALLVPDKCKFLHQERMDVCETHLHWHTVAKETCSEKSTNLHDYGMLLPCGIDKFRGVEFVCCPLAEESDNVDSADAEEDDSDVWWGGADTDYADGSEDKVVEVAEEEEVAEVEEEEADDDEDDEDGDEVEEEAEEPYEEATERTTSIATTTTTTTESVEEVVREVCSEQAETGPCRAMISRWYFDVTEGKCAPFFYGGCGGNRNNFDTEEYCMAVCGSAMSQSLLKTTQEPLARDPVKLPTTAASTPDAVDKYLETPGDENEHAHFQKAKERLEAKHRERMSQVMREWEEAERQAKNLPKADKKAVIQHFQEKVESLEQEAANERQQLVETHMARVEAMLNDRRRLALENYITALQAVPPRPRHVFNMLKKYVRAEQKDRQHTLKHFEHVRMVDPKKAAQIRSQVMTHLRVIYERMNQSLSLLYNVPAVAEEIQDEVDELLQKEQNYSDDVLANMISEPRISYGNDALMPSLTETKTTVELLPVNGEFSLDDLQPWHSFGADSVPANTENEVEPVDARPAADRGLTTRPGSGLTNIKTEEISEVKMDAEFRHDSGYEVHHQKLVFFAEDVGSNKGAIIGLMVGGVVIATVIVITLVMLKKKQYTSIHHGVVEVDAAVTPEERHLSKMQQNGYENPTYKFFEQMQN
row,Compound,inhibition
1,COCOc1ccc(C(=O)/C=C/c2ccc(OC)cc2)c(O)c1OCOC,16.4%
2,Cc1cccc(/C=C/C(=O)c2ccc(O)c(O)c2O)c1,70.3 to 76.3%
3,COCOc1ccc(C(=O)/C=C/c2cccc(Cl)c2)c(O)c1OCOC,16.4%
4,COCOc1ccc(C(=O)/C=C/c2cccc(C)c2)c(O)c1OCOC,16.4%
5,Cc1cccc(/C=C/C(=O)c2cc(O)cc(O)c2)c1,27.2%
6,O=C(O[C@@H]1Cc2c(O)cc(O)cc2O[C@@H]1c1cc(O)c(O)c(O)c1)c1cc(O)c(O)c(O)c1 [EPIGALOCATECHIN GALLATE],52.9%
7,COc1ccc(/C=C/C(=O)c2cc(O)cc(O)c2)cc1,19%
8,COc1ccc(/C=C/C(=O)c2cccc(O)c2)cc1OC,inactive
9,O=C(/C=C/c1cccc(Cl)c1)c1ccc(O)c(O)c1O,70.3 to 76.3%
10,COc1ccc(/C=C/C(=O)c2ccc(O)c(O)c2O)cc1,70.3 to 76.3%
11,Cc1cccc(/C=C/C(=O)c2cccc(O)c2)c1,inactive

# System: not listed separately
# Experiment: (§2) Neurotoxicity against human SH-SY5Y cells assessed as cell viability at 10 to 40 uM after 24 hrs […] relative to control
# Format: toxicity, cell-based
# Settings: SH-SY5Y cells, read-out: Activity
row,Compound,"viability at 24 h, up to 40 µM"
1,Cc1cccc(/C=C/C(=O)c2cccc(O)c2)c1,73.6 to 77.4%

# System: SH-SY5Y
# Experiment: as §2
# Format: toxicity, cell-based
# Settings: sh-sy5y, 24 h, 40 µM
row,Compound,Activity
1,COCOc1ccc(C(=O)/C=C/c2ccc(OC)cc2)c(O)c1OCOC,Non-Toxic
2,Cc1cccc(/C=C/C(=O)c2ccc(O)c(O)c2O)c1,Non-Toxic
3,COCOc1ccc(C(=O)/C=C/c2cccc(Cl)c2)c(O)c1OCOC,Non-Toxic
4,COCOc1ccc(C(=O)/C=C/c2cccc(C)c2)c(O)c1OCOC,Non-Toxic
5,Cc1cccc(/C=C/C(=O)c2cc(O)cc(O)c2)c1,Non-Toxic
6,COc1ccc(/C=C/C(=O)c2cc(O)cc(O)c2)cc1,Non-Toxic
7,COc1ccc(/C=C/C(=O)c2cccc(O)c2)cc1OC,Non-Toxic
8,O=C(/C=C/c1cccc(Cl)c1)c1ccc(O)c(O)c1O,Non-Toxic
9,COc1ccc(/C=C/C(=O)c2ccc(O)c(O)c2O)cc1,Non-Toxic
